Our source for the MIC and IC50 values is ChEMBL document CHEMBL1275259, “In vitro antituberculosis activities of ACH-702, a novel isothiazoloquinolone, against quinolone-susceptible and quinolone-resistant isolates” (Antimicrob Agents Chemother, 2010).

Converted amounts (≈) assume the structure as drawn.

The subject of experiment [1] is Mycobacterium tuberculosis. Kind of experiment: Antimicrobial activity against multidrug-resistant Mycobacterium tuberculosis isolate 9. The class given is functional. In outline:
(§1)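 Broth microdilution MIC in modified 7H10 broth (pH 6.6). Drugs dissolved in DMSO at 1 mg/ml, then serially diluted. Isolates grown 5 to 10 days at 37°C on a rotary shaker, diluted to 100 Klett units and frozen. Final inoculum about 6 × 10^4 CFU/ml (range 1.2 × 10^4 to 2.6 × 10^5). Duplicate wells, sealed, read after about 21 days at 37°C in ambient air.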

Experiment [2] has as its target DNA gyrase subunit A (Mycobacterium tuberculosis, UniProt P9WG47, A90V). Kind of experiment: Inhibition of DNA supercoiling activitysof Mycobacterium tuberculosis DNA gyrase subunit A A90V mutant.
The subject of experiment [3] is Mycobacterium tuberculosis. Put plainly: Antimicrobial activity against extensively drug-resistant Mycobacterium tuberculosis isolate 17. The class given is functional. Summed up: as §1
The subject of experiment [4] is Mycobacterium tuberculosis. Put plainly: Antimicrobial activity against quinolone-resistant Mycobacterium tuberculosis isolate 12. The class given is functional. In outline:
as §1

The test system of experiment [5] is Mycobacterium tuberculosis. Kind of experiment: Antimicrobial activity against quinolone-resistant Mycobacterium tuberculosis isolate 10. Type of experiment: functional. Summed up:
as §1

The subject of experiment [6] is Mycobacterium tuberculosis. Kind of experiment: Antimicrobial activity against streptomycin-resistant Mycobacterium tuberculosis isolate 8. Type of experiment: functional. Summed up:
as §1

The test system of experiment [7] is Mycobacterium tuberculosis. Kind of experiment: Antimicrobial activity against multidrug-resistant Mycobacterium tuberculosis isolate 19. The class given is functional. Summed up: as §1
The target in experiment [8] is DNA gyrase subunit A (Mycobacterium tuberculosis, UniProt P9WG47, D94G). Kind of experiment: Inhibition of DNA supercoiling activity of Mycobacterium tuberculosis DNA gyrase subunit A D94G mutant.
For experiment [9], the system named is Mycobacterium tuberculosis. Kind of experiment: Antimicrobial activity against extensively drug-resistant Mycobacterium tuberculosis isolate 18. Type of experiment: functional. Summed up: as §1
Experiment [10] deals with Mycobacterium tuberculosis. Put plainly: Antimicrobial activity against quinolone-resistant Mycobacterium tuberculosis isolate 11. Type of experiment: functional. Summed up:
as §1

For experiment [11], the system named is Mycobacterium tuberculosis. Kind of experiment: Antimicrobial activity against isoniazid-resistant Mycobacterium tuberculosis isolate 15. The class given is functional. In outline: as §1
For experiment [12], the system named is Mycobacterium tuberculosis. Put plainly: Antimicrobial activity against extensively drug-resistant Mycobacterium tuberculosis isolate 16. Type of experiment: functional. In outline:
as §1

Experiment [13] relates to Mycobacterium tuberculosis. Put plainly: Antimicrobial activity against multidrug drug-resistant Mycobacterium tuberculosis isolate 20. The class given is functional. In outline:
as §1

Molecule `CN[C@@H]1[C@H](O[C@H]2[C@H](O[C@H]3[C@H](O)[C@@H](O)[C@H](N=C(N)N)[C@@H](O)[C@@H]3N=C(N)N)O[C@@H](C)[C@]2(O)C=O)O[C@@H](CO)[C@H](O)[C@H]1O` [STREPTOMYCIN] yielded an MIC in experiment [1] of 32 µg/mL (≈ 55 µM).

`COc1c(N2CC[C@@H](C(C)(C)N)C2)c(F)cc2c(=O)c3c(=O)[nH]sc3n(C3CC3)c12`: the 50% inhibitory concentration (IC50) against DNA gyrase subunit A [2] is 4.6 µM; against DNA gyrase subunit A [8], 7.9 µM. Further, the minimal inhibitory concentration (MIC) in experiment [3] was found to be 1 µg/mL (≈ 2.31 µM); in experiment [4], 1 µg/mL (≈ 2.31 µM); in [5] it was 0.125 µg/mL (≈ 0.289 µM); in experiment [6] it was 0.25 µg/mL (≈ 0.578 µM); in experiment [1], 0.06 µg/mL (≈ 0.139 µM); in experiment [7], 0.03 µg/mL (≈ 0.0694 µM). Moreover, the MIC in experiment [9] stood at 0.125 µg/mL (≈ 0.289 µM); in [10], 0.25 µg/mL (≈ 0.578 µM); in experiment [11], 0.06 µg/mL (≈ 0.139 µM); in [12] it was 0.5 µg/mL (≈ 1.16 µM); in experiment [13], 0.03 µg/mL (≈ 0.0694 µM).

Take `C[C@H]1COc2c(N3CCN(C)CC3)c(F)cc3c(=O)c(C(=O)O)cn1c23` [LEVOFLOXACIN]: the 50% inhibitory concentration (IC50) on DNA gyrase subunit A [2] and at DNA gyrase subunit A [8] was greater than 300 µM in each case.

As for `CO[C@H]1/C=C/O[C@@]2(C)Oc3c(C)c(O)c4c(O)c(c(/C=N/N5CCN(C)CC5)c(O)c4c3C2=O)NC(=O)/C(C)=C\C=C\[C@H](C)[C@H](O)[C@@H](C)[C@@H](O)[C@@H](C)[C@H](OC(C)=O)[C@@H]1C` [RIFAMPIN], the MIC in [3] stood at 8 µg/mL (≈ 9.72 µM); in experiment [4], 0.004 µg/mL (≈ 0.00486 µM); in experiment [5], 0.004 µg/mL (≈ 0.00486 µM); in experiment [6], 0.008 µg/mL (≈ 0.00972 µM); in [1], 64 µg/mL (≈ 77.8 µM); in [7], 64 µg/mL (≈ 77.8 µM). The MIC in experiment [9] came to 8 µg/mL (≈ 9.72 µM); in [10] it was 0.03 µg/mL (≈ 0.0365 µM); in [11] it was 0.002 µg/mL (≈ 0.00243 µM); in experiment [12], 8 µg/mL (≈ 9.72 µM); in [13], 16 µg/mL (≈ 19.4 µM).

Turning to `COc1c(N2CCNC(C)C2)c(F)cc2c(=O)c(C(=O)O)cn(C3CC3)c12` (stereo unspecified) [GATIFLOXACIN], the half-inhibitory concentration (IC50) against DNA gyrase subunit A [2] is 28 µM; at DNA gyrase subunit A [8] it was 44 µM.

`NNC(=O)c1ccncc1` [ISONIAZID]: the MIC in [3] came out at 1 µg/mL (≈ 7.29 µM); in experiment [4], 0.03 µg/mL (≈ 0.219 µM); in experiment [5], 0.03 µg/mL (≈ 0.219 µM); in experiment [6], 0.125 µg/mL (≈ 0.911 µM); in [1], 4 µg/mL (≈ 29.2 µM); in [7] it was 2 µg/mL (≈ 14.6 µM). In addition, the MIC in experiment [9] was 2 µg/mL (≈ 14.6 µM); in experiment [10] it was 0.03 µg/mL (≈ 0.219 µM); in experiment [11] it was greater than 8 µg/mL; in experiment [12] it was 1 µg/mL (≈ 7.29 µM); in experiment [13], 2 µg/mL (≈ 14.6 µM).

Turning to `COc1c(N2C[C@@H]3CCCN[C@@H]3C2)c(F)cc2c(=O)c(C(=O)O)cn(C3CC3)c12` [MOXIFLOXACIN], the MIC in experiment [3] was 2 µg/mL (≈ 4.98 µM); in experiment [4], 8 µg/mL (≈ 19.9 µM); in [5], greater than 8 µg/mL; in experiment [6], 0.06 µg/mL (≈ 0.149 µM); in experiment [1] it was 0.06 µg/mL (≈ 0.149 µM); in experiment [7], 0.03 µg/mL (≈ 0.0747 µM). Also, the MIC in [9] stood at 1 µg/mL (≈ 2.49 µM); in experiment [10] it was 4 µg/mL (≈ 9.96 µM); in experiment [11] it was 0.06 µg/mL (≈ 0.149 µM); in [12], 1 µg/mL (≈ 2.49 µM); in experiment [13] it was 0.03 µg/mL (≈ 0.0747 µM).
